# Tests used:
# Format in all cases: functional
# [1] = system: MCF7; assay: Anticancer activity against Homo sapiens (human) MCF7 cells assessed as cell growth at 10 uM by SRB assay; settings: read-out: Activity
# Summary of the method: (§1)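 NCI 60-cell human tumour panel (nine cancer types) screened at one concentration, 10−5 M. Cell growth estimated by sulforhodamine B protein staining and reported as percent growth of treated cells relative to untreated controls.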
# [2] = system: EKVX; assay: Anticancer activity against Homo sapiens (human) EKVX cells assessed as cell growth at 10 uM by SRB assay; settings: read-out: Activity; summary of the method: as §1
# [3] = system: UO-31; assay: Anticancer activity against Homo sapiens (human) UO31 cells by SRB assay
# Summary of the method: (§2)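 NCI five-dose follow-up on the 60-line human tumour panel at tenfold dilutions from 10−4 to 10−8 M, with growth read by sulforhodamine B protein assay against untreated controls. For each cell line, GI50 (half growth inhibition), TGI (total growth inhibition) and LC50 (50% death of initial cells) are calculated as molar concentrations.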
# [4] = system: Malme-3M; assay: Anticancer activity against Homo sapiens (human) MALME-3M cells by SRB assay
# Summary of the method: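 NCI 60-line panel, five tenfold dilutions from 10−4 to 10−8 M, growth read by sulforhodamine B staining against untreated controls. From the dose–response per line: GI50 (molar concentration giving half growth inhibition), TGI (molar concentration giving total growth inhibition, cytostatic) and LC50 (molar concentration killing 50% of initial cells, cytotoxic).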
# [5] = system: OVCAR-3; assay: Anticancer activity against Homo sapiens (human) OVCAR3 cells assessed as cell growth at 10 uM by SRB assay; settings: read-out: Activity
# Summary of the method: (§3)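 Single-dose screen in the NCI 60-human-tumour-cell-line panel (nine cancer types) at 10−5 M. Cell growth was estimated by sulforhodamine B protein staining and reported as percent growth of treated cells relative to untreated controls.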
# [6] = system: T47D; assay: Anticancer activity against Homo sapiens (human) T47D cells by SRB assay; summary of the method: as §2
# [7] = Anticancer activity against Homo sapiens (human) RPMI8266 cells assessed as cell growth at 10 uM by SRB assay; settings: read-out: Activity; summary of the method: as §3
compound,measurement,setting,value
O=c1sc2c(Cl)nc(-c3ccccc3)nc2n1-c1ccccc1,growth at 10 µM,[1],77%
same,growth at 10 µM,[2],84%
same,GI50,[3],1.32 µM
same,TGI,[3]; read-out: pTGI (converted),2.88 µM
same,GI50,[4],14.8 µM
same,TGI,[4]; read-out: pTGI (converted),79.4 µM
same,growth at 10 µM,[5],-41%
same,GI50,[6],17 µM
same,growth at 10 µM,[7],75%
